We go through one compound from ChEMBL document CHEMBL2311397, “Design and synthesis of cyclopropylamide analogues of combretastatin-A4 as novel microtubule-stabilizing agents” (J Med Chem, 2013).

What is called IC50 is the concentration at which inhibition is half-maximal. A higher IC50 goes with a need for much substance.

Calls of active or inactive are those of the source. The rule behind the calls is not given here.

Experiment [1] concerns HeLa. The experiment can be described thus: Cytotoxicity against human HeLa cells after 48 hrs by MTT assay. The class given is functional, cell-based. The conditions noted are these: Homo sapiens, HeLa, 48 h. In outline:
(§1)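 Log-phase cells (40000–50000 cells/mL) grown in DMEM with 10% fetal calf serum (5% CO2, 37 °C) and exposed 48 h to five concentrations, 3–5 replicates. Read-out was MTT with absorbance at 570 nm; IC50 reported as mean ± SD of three independent experiments. Resistant A549 and HeLa sublines were made by stepwise paclitaxel selection; resistance index = IC50(resistant)/IC50(sensitive).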
Background: Tetrazolium assays rely on reduction of a dye to a coloured formazan, in cell work by metabolically active cells.

The subject of experiment [2] is A549. The experiment can be described thus: Induction of apoptosis in human A549 cells assessed as early apoptotic cells at 1 uM after 24 hrs by annexin V-FITC/propidium iodide staining-based flow cytometry (reference value: 0.73 %). Format: functional. A general note: A flow cytometer gives signals particle by particle.
Experiment [3] relates to A549. As to the kind of experiment: Cell cycle arrest in human A549 cells assessed as accumulation at G1 phase at 10 uM after 24 hrs by propidium iodide staining-based flow cytometry (reference value: 87.56 %). The class given is functional.
Experiment [4] concerns A549. The experiment can be described thus: Antitumor activity against human A549 cells xenografted in ig dosed BALB/c nude mouse assessed as tumor growth inhibition measured on day 16. Format: functional, organism-based. In outline:
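Male BALB/c nude mice, 5 weeks old (18–20 g), implanted subcutaneously in the right armpit with A549 tumor fragments (3 mm3). On day 13, at 100–200 mm3, daily intragastric dosing began: 100 or 500 mg/kg test compound, or 30 mg/kg paclitaxel, in Tween-80 diluted with saline. Vehicle given ip. Tumor volume and body weight followed; n = 6; inhibition rate at day 16.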
(In xenograft studies the graft and the host belong to different species.)

For experiment [5], the system named is A549. As to the kind of experiment: Induction of apoptosis in human A549 cells assessed as viable cells at 10 uM after 24 hrs by annexin V-FITC/propidium iodide staining-based flow cytometry (reference value: 94.08%). Format: functional. As to conditions: A549, 24 h, read-out: Activity.
Experiment [6] relates to A549. The experiment can be described thus: Effect on microtubule dynamics in human A549 cells at 5 to 10 uM after 22 hrs by DAPI/FITC staining-based laser fluorescence confocal microscopic analysis. The class given is functional, cell-based. In outline: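 Confocal imaging of A549 cells exposed for 22 h to compound or vehicle (0.2% DMSO final), added at 70% confluency after overnight growth. Fixation followed by 0.5% Triton X-100 permeabilization and 10% goat serum blocking; tubulin stained with FITC anti-α-tubulin (1:100, 2 h, 37 °C), nuclei counterstained with DAPI. Wide-field images taken at 10–15 random slide locations.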

In experiment [7] the test system is A549. As to the kind of experiment: Cell cycle arrest in human A549 cells assessed as accumulation at S phase at 1 uM after 24 hrs by propidium iodide staining-based flow cytometry (reference value: 9.12 %). Format: functional.
For experiment [8], the system named is HeLa. As to the kind of experiment: Resistance index, ratio of IC50 for paclitaxel-resistant human HeLa cells to IC50 for paclitaxel-sensitive human HeLa cells. The class given is functional. Put shortly:
as §1

Experiment [9] concerns A549. As to the kind of experiment: Induction of apoptosis in human A549 cells early apoptotic cells at 5 uM after 24 hrs by annexin V-FITC/propidium iodide staining-based flow cytometry (reference value: 0.73 %). Format: functional.
The test system of a further experiment is K562. The experiment can be described thus: Cytotoxicity against human K562 cells after 48 hrs by MTT assay. The class given is functional, cell-based. As to conditions: Homo sapiens, K562, 48 h. Put shortly:
as §1

In experiment [10] the test system is A549. The experiment can be described thus: Cell cycle arrest in human A549 cells assessed as accumulation at G1 phase at 1 uM after 24 hrs by propidium iodide staining-based flow cytometry (reference value: 87.56 %). Format: functional.
The subject of experiment [11] is HeLa. As to the kind of experiment: Cytotoxicity against paclitaxel-resistant human HeLa cells after 48 hrs by MTT assay. The class given is functional, cell-based. Put shortly:
as §1

For experiment [12], the system named is A549. As to the kind of experiment: Cell cycle arrest in human A549 cells assessed as accumulation at S phase at 5 uM after 24 hrs by propidium iodide staining-based flow cytometry (reference value: 9.12 %). Format: functional.
In experiment [13] the test system is A549. The experiment can be described thus: Induction of apoptosis in human A549 cells assessed as late apoptotic cells at 5 uM after 24 hrs by annexin V-FITC/propidium iodide staining-based flow cytometry (reference value: 1.02%). The class given is functional.
Experiment [14] has as its system A549. As to the kind of experiment: Induction of apoptosis in human A549 cells assessed as viable cells at 1 uM after 24 hrs by annexin V-FITC/propidium iodide staining-based flow cytometry (reference value: 94.08%). The class given is functional. The conditions noted are these: A549, 24 h, read-out: Activity.
Experiment [15] concerns A549. As to the kind of experiment: Induction of apoptosis in human A549 cells assessed as necrotic cells at 1 uM after 24 hrs by annexin V-FITC/propidium iodide staining-based flow cytometry (reference value: 2.76%). Format: functional.
The subject of experiment [16] is A549. As to the kind of experiment: Induction of apoptosis in human A549 cells assessed as late apoptotic cells at 10 uM after 24 hrs by annexin V-FITC/propidium iodide staining-based flow cytometry (reference value: 1.02%). Format: functional.
For experiment [17], the system named is A549. As to the kind of experiment: Antimitotic activity against human A549 cells assessed as cell mitotic arrest at 5 uM after 22 hrs by DAPI/FITC staining-based laser fluorescence confocal microscopic analysis (reference value: 1.1 %). The class given is functional.
Experiment [18] concerns A549. As to the kind of experiment: Induction of apoptosis in human A549 cells assessed as necrotic cells at 5 uM after 24 hrs by annexin V-FITC/propidium iodide staining-based flow cytometry (reference value: 2.76%). Format: functional.

Turning to `COc1cc([C@@H]2C[C@]2(CO)C(=O)Nc2ccccc2Cl)cc(OC)c1OC`, the IC50 in the experiment on HeLa [1] stood at 8.1 µM; in the experiment with K562 it was 16.9 µM; in the experiment on HeLa [11], 10.7 µM. The Activity with A549 [2] is 15.57%; in the experiment with A549 [3], 9.85%; in the experiment on A549 [7], 9.96%; in the experiment with A549 [9], 37.4%; in the experiment with A549 [10] it was 38.41%; in the experiment with A549 [12], 10.81%. Further, the Activity with A549 [13] is reported as 1.36%; with A549 [15], 1.46%; with A549 [16], 2.99%; in the experiment with A549 [17], 53.1%; in the experiment on A549 [18] it was 2.04%. Besides, the TGI entry with A549 [4] was “Dose-dependent effect”. The viability at 10 µM with A549 [5] was 40.9%. Further, in the experiment with A549 [6], the result was Active. Besides, in the experiment with HeLa [8], the “Ratio IC50” value stood at 1.3. In the experiment with A549 [14], the viability at 1 µM worked out at 80.2%.
